This passage reports inhibition, IC50 and Inhibition results from ChEMBL document CHEMBL1129380, “Synthesis, activity, and molecular modeling of a new series of tricyclic pyridazinones as selective aldose reductase inhibitors” (J Med Chem, 1996).

The species named for assay [1] is Bos taurus. The assay can be described thus: Inhibition of Aldehyde reductase 1. Also noted: concentration or dose not given beside the values. The following applies: concentration not given here. In a few lines:
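Partially purified bovine kidney ALR1 (ammonium sulfate fractionation plus DEAE-52 batch step, 11.3 mU/mg), at 3.5 mU/mL. Assay at 37 °C with 20 mM D-glucuronate and 0.12 mM NADPH in 0.1 M sodium phosphate, pH 7.2. Inhibitor added in DMSO, kept at 1%. NADPH oxidation read at 340 nm against a substrate-free blank. IC50 from the log dose–inhibition curve, duplicates.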

The target of assay [2] is Sorbitol dehydrogenase (Ovis aries) (UniProt P07846). Nature of the assay: Inhibition of sorbitol dehydrogenase from sheep liver (40 U/mg of protein).
Chain of Sorbitol dehydrogenase (Ovis aries) (P07846 whole entry, looked up): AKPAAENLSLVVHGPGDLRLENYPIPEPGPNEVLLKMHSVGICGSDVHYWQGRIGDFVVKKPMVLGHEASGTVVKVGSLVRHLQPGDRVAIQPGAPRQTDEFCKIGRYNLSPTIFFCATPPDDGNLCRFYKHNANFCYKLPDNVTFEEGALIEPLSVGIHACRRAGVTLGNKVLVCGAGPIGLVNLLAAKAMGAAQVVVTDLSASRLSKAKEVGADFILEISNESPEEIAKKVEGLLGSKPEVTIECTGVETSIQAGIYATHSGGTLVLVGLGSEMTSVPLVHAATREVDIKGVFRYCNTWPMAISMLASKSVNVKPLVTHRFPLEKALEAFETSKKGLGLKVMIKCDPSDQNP
In assay [3] the target is T1, Glutathione reductase, mitochondrial (Homo sapiens) (UniProt P00390).
T1 sequence (whole entry): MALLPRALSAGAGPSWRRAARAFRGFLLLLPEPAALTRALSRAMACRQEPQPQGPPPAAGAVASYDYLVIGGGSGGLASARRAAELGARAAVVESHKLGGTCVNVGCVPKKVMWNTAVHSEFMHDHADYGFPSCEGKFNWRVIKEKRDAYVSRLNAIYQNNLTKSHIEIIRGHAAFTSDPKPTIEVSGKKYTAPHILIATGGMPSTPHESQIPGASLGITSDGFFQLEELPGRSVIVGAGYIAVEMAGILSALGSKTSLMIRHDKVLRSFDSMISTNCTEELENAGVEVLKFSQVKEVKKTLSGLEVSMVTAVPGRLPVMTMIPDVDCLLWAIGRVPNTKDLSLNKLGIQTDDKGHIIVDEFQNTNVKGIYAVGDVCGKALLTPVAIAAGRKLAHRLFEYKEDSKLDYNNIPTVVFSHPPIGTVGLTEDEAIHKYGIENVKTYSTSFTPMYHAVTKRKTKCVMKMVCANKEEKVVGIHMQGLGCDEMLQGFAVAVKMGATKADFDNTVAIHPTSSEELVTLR
Nature of the assay: Inhibition of glutathione reductase at 149 uM. The following applies: Saccharomyces cerevisiae.

For assay [4], the target named is Aldo-keto reductase family 1 member B1 (Bos taurus, UniProt P16116). The assay can be described thus: (§1) Evaluated for inhibition of Aldose reductase 2. An outline of the steps:
(§2)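 Calf lens ALR2, partially purified by DE-52 (6.5 mU/mg), at 3.5 mU/mL. Assay at 37 °C with 4.7 mM D,L-glyceraldehyde and 0.11 mM NADPH in 0.25 M sodium phosphate, pH 6.8, with 0.38 M ammonium sulfate. Inhibitor in DMSO (1% final). A340 decrease corrected by a no-substrate blank.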

Assay [5] has as its target Aldo-keto reductase family 1 member B1 (Bos taurus) (UniProt P16116). The assay is described as §1. An outline of the steps:
as §2

Assay [6] concerns the target T1, Glutathione reductase, mitochondrial (Homo sapiens). Nature of the assay: (§3) Inhibition of glutathione reductase. The following applies: Saccharomyces cerevisiae; concentration not given here.
For assay [7], the target named is T2, Glutathione reductase, mitochondrial (Homo sapiens, UniProt P00390).
T2 sequence (P00390 whole entry): T1 sequence (whole entry)
Described as §3. Also noted: species or system Saccharomyces cerevisiae.

Assay [8] has as its target T1, Glutathione reductase, mitochondrial (Homo sapiens). Nature of the assay: Inhibition of glutathione reductase at 138 uM. Particulars: Saccharomyces cerevisiae.
Assay [9] has as its target Sorbitol dehydrogenase (Ovis aries) (UniProt P07846). Nature of the assay: Inhibition of sorbitol dehydrogenase from sheep liver (40 U/mg of protein). Particulars: concentration not given here.

pIC50: −log10 of the molar value.

For `COc1cc2c(cc1OC)-c1nn(CC(=O)O)c(=O)cc1C2`, the figures for the inhibition in assay [1] and in assay [3] were 44.1% and 11.2%, respectively. Further, the IC50 result in assay [2] is “No inhibition”. The same compound gave a negative logarithm of the IC50 (pIC50) in assay [4] of 4.58.
Regarding `Cc1cc(C)c2c(c1)-c1nn(CCCC(=O)O)c(=O)cc1CC2`, the inhibition in assay [1] stood at 22.1%. Moreover, the IC50 result in assay [2] was “No inhibition”. In [4], this compound gave a pIC50 of 4.76.
`O=C(O)CCn1nc2c(cc1=O)CCc1ccccc1-2` registered an inhibition in [1] of 32.7%. The IC50 result in [2] was “No inhibition”. The pIC50 in assay [4] was 3.88.
Take `O=C1NC(=O)[C@@]2(CCOc3ccc(F)cc32)N1` [SORBINIL]: the IC50 result in assay [2] is given as “No inhibition”.
Consider `O=C(O)Cn1nc2c(cc1=O)Cc1ccccc1-2`, for which the inhibition in assay [5] came out at 35.8%; in [6] it was 9.4%. In assay [2], the IC50 entry is “No inhibition”.
In the case of `O=C(O)CCCn1nc2c(cc1=O)CCc1ccccc1-2`, the IC50 entry in [2] is “No inhibition”. In assay [4], the negative logarithm of the IC50 (pIC50) is 4.94.
`O=C(O)c1c2c(n[nH]c1=O)-c1ccccc1CC2` came in with an Inhibition in [7] of 18.9%.
For the compound `O=C(O)Cn1nc2c(cc1=O)CCCc1ccccc1-2`, the inhibition in assay [1] amounted to 15.1%. Also, in [2], the IC50 entry was “No inhibition”. The compound further had a pIC50 in assay [4] of 4.12.
For `Cc1cc(C)c2c(c1)C1=NN(CC(=O)O)C(=O)CC1CC2` (stereo unspecified), the inhibition in assay [1] is 21.8%. For the same compound, the pIC50 in assay [4] was 4.20.
Turning to `O=C(O)Cn1nc2c(c(C(=O)O)c1=O)Cc1ccccc1-2`, the inhibition in [5] is 32.4%; in assay [6] it was 22.3%. In [2], the IC50 entry is on record as “No inhibition”.
`O=C(O)c1c(O)nnc2c1CCc1ccccc1-2`: the results for the inhibition in assay [1] and in assay [5] were 8.3% and 9.9%, respectively. Also, in assay [2], the IC50 entry is recorded as “No inhibition”.
Regarding `Cc1cc(C)c2c(c1)-c1nn(CC(=O)O)c(=O)cc1CC2`, the IC50 entry in assay [2] was “No inhibition”. In assay [4], the pIC50 was 5.19.
As for `O=C(O)Cn1nc2c(c(C(=O)O)c1=O)CCCc1ccccc1-2`, the inhibition in [1] was 10.3%; in assay [5], 12.1%.
In turn, `O=C(O)Cn1nc2c(cc1=O)CCc1ccccc1-2` showed an inhibition in assay [8] of 4.2%. Besides, in assay [2], the IC50 entry is “No inhibition”. This compound also gave a pIC50 in assay [4] of 4.90.
As for `Cc1cc(C)c2c(c1)-c1nn(CCC(=O)O)c(=O)cc1CC2`, the IC50 result in assay [2] is on record as “No inhibition”. In assay [4], the negative-log IC50 (pIC50) is 4.29.
Compound `COc1cc2c(cc1OC)-c1nn(CCC(=O)O)c(=O)cc1CC2` had an inhibition in assay [1] of 8%. Further, the IC50 result in assay [2] is listed as “No inhibition”. This compound also gave a pIC50 in [4] of 3.79.
As for `O=C(O)c1c2c(n[nH]c1=O)-c1ccccc1CCC2`, the values for the inhibition in assay [1] and in [5] were 6.8% and 13.2%, respectively.
In turn, `O=C(O)Cn1nc2c(c(C(=O)O)c1=O)CCc1ccccc1-2` yielded an inhibition in assay [6] of 23.7%. In addition, the IC50 result in assay [2] is given as “No inhibition”. For the same compound, the pIC50 in assay [4] is 4.48.
Consider `COc1ccc2c(C(=S)N(C)CC(=O)O)cccc2c1C(F)(F)F` [TOLRESTAT], for which, in [9], the inhibition is 16.4%.
As to `COc1cc2c(cc1OC)-c1nn(CC(=O)O)c(=O)cc1CC2`, the inhibition in assay [1] is 11.3%. Moreover, the IC50 entry in [2] is reported as “No inhibition”. The same compound had a negative logarithm of the IC50 (pIC50) in [4] of 3.94.
`COc1cc2c(cc1OC)-c1nn(CCCC(=O)O)c(=O)cc1CC2` came in with an inhibition in assay [1] of 10.1%. Further, in assay [2], the IC50 entry is reported as “No inhibition”. This compound showed a pIC50 in assay [4] of 5.12.
On to `O=C(O)c1c(O)nnc2c1Cc1ccccc1-2`, for which the inhibition stood at 0% in assay [1] and 5.3% in assay [5]. In assay [2], the IC50 result is “No inhibition”. Besides, the Inhibition in assay [7] stood at 12.3%.

Usually inhibition stands for the share of the control response that was lost under treatment. A word on the pIC50: it is −log10 of the IC50, conventionally taken in molar units. The term Inhibition denotes the share of the control response that was lost under treatment.
